Mot1-301 SUMO: SUMOylation pathway inhibition by Mot1-301 growth rescue. S. cerevisiae Mot1-301 growth rescue, ATP luminescence, 38.5C; percent above DMSO median, 100 means doubled. AID 2716. 320,000 tested, 1% active. growth rescue, % at 18.8 µM;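 active means every valid replicate shows activation above 250% relative to neutral control wells; inactive means the rest, any valid replicate at or below 250%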
C2C12 statin: protects C2C12 myotubes from simvastatin toxicity; rescue of ATP level, % at 7.49 µM; 330,000 tested, 0.78% active; ATP luminescence, 48 h; scaled: DMSO 0, geranylgeraniol control 100;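 active means mean ATP rescue above about 67%, or every replicate alone reaching that limit, limit read from the data, passing the limit was not always enough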;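 further: myotubes were challenged with 10 µM simvastatin during compound exposure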
Cneo AK release: causes C. neoformans cell lysis; 360,000 tested, 0.2% active; adenylate kinase release luminescence, 4 h; normalised: neutral wells 0, clomiphene wells 100; lysis activity, % at 15 µM; AID 651654;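 active means mean lysis activity across replicates of at least 80%, whatever share of replicates individually reach that level; inactive means mean lysis activity below 80%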
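read-out = cell lysis signal | test system = log-phase Cryptococcus neoformans yeast cells | input = cells at 5 × 10^6 per mL | medium = fresh YPD growth medium | signal = luminescent adenylate kinase detection reagent | timing = 4 h at 37 °C static, read 1 h later | dosing = single dose | controls = Clomiphene as positive lysis control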
Of the large screens only hits and unclear results are named; the others gave an inactive call. This is a sample that favours compounds with a hit; in the whole collection about 1.5% have one here.

Cc1cccn2c(=O)c3cc(C#N)c(=N)n(CCCN4CCOCC4)c3nc12	none
CN1C(=O)c2cc(NC(=O)Cc3cccs3)ccc2OC[C@H]2O[C@H](CC(=O)NCC3CC3)CC[C@H]21	none (no result: Mot1-301 SUMO)
COc1ccc(S(=O)(=O)Nc2ccc3c(c2)C(=O)N([C@H](C)CO)C[C@@H](C)[C@@H](CN(C)C(=O)Nc2ccccc2)O3)cc1	Cneo AK release 82.8 (no result: Mot1-301 SUMO)
CCN(CC)CCNc1nc2ccccc2n1C	none
C[C@@H]1CN([C@H](C)CO)C(=O)c2cc(C#CCc3ccccc3)cnc2O[C@@H]1CN(C)C(=O)C1CC1	none (no result: Mot1-301 SUMO)
C/C=C/c1ccc([C@H]2[C@@H](CN(C)C(C)=O)N(C(=O)NCCC)[C@H]2CO)cc1	none (no result: Mot1-301 SUMO)
NCC[C@H]1CC[C@H](NC(=O)c2ccccc2F)[C@H](CO)O1	none (no result: Mot1-301 SUMO, Cneo AK release)
Cc1cccc(NCCC(=O)c2ccc(Br)cc2)c1	none
Cc1cc(N2CCN(C)CC2)nc2ccc(NC(=S)N3CCN(c4ccc(Cl)cc4)CC3)cc12	Mot1-301 SUMO 539
COc1ccc(NC(=O)N(C)C[C@H]2OCCCC[C@@H](C)Oc3ccc(NC(=O)c4ccccc4)cc3C(=O)N([C@H](C)CO)C[C@H]2C)cc1	Cneo AK release 83 (no result: Mot1-301 SUMO, C2C12 statin)
C[C@@H]1CN([C@H](C)CO)C(=O)Cc2cc(NC(=O)C3CCCCC3)ccc2O[C@@H]1CN(C)Cc1ccccc1	none (no result: Mot1-301 SUMO)
C[C@@H]1CN([C@@H](C)CO)C(=O)c2cccc(NC(=O)Nc3ccc(C(F)(F)F)cc3)c2O[C@@H]1CN(C)C	none (no result: Mot1-301 SUMO)
C[C@@H]1CN([C@@H](C)CO)C(=O)c2cc(-c3ccc(F)cc3)cnc2O[C@H]1CN(C)C(=O)Cc1ccccc1	none (no result: Mot1-301 SUMO)
COCCN=C1N[C@@H](c2ccc(Br)cc2)C(C(=O)OC)=C(C)N1Cc1ccccc1	none
Cc1c(OCC(=O)N2C[C@H]3C[C@@H](C2)c2cccc(=O)n2C3)ccc2c3c(c(=O)oc12)CCCC3	none
CCN(CC)S(=O)(=O)c1ccc(NC=C(C#N)C#N)cc1	none
CC(C)NC(=O)Nc1ccc2c(c1)C(=O)N([C@@H](C)CO)C[C@H](C)[C@@H](CN(C)Cc1ccc(C(F)(F)F)cc1)OCCCC[C@@H](C)O2	none (no result: Mot1-301 SUMO, C2C12 statin)
O=C(C[C@@H]1CC[C@@H]2[C@H](COC[C@@H](O)CN2C(=O)c2ccccc2F)O1)NCc1ccccc1	none (no result: Mot1-301 SUMO)
Cc1ccc(S(=O)(=O)Nc2ccc3c(c2)C(=O)N([C@H](C)CO)C[C@H](C)[C@H](CN(C)C(=O)NC2CCCCC2)O3)cc1	none (no result: Mot1-301 SUMO)
O=C(Cc1cn2ccsc2n1)Nc1ccccc1Oc1ccccc1	C2C12 statin 101 (no result: Cneo AK release)
C/C(=N\NC(=O)CNc1ccccc1Cl)C(C)(C)C	C2C12 statin 72.2
O=C(Nc1ccc(F)cc1)N1C[C@@H]2[C@H](c3ccccc31)[C@H](CO)N2Cc1cocn1	Cneo AK release 91 (no result: Mot1-301 SUMO)
COc1ccc(-c2nc(C#N)c(NCCCN(C)C)o2)cc1OC	Mot1-301 SUMO 306
C[C@H]1CN([C@@H](C)CO)C(=O)c2cc(-c3ccc(F)cc3)cnc2O[C@@H]1CN(C)C(=O)c1ccccn1	none (no result: Mot1-301 SUMO)
CCC(=O)N[C@@H]1CC[C@H](CCNS(=O)(=O)c2ccc(Cl)cc2)O[C@@H]1CO	none (no result: Mot1-301 SUMO)
O=C(NC(=S)Nc1ccc(Br)cc1)C1CCC1	Cneo AK release 146
CO[C@@H]1CN(C)C(=O)c2ccc(NC(=O)C3CC3)cc2OC[C@@H](C)N(C)C[C@H]1C	none (no result: Mot1-301 SUMO)
COc1cccc(-c2ccc3c(c2)[C@@H]2[C@@H](CCN2S(=O)(=O)c2ccccc2OC)[C@@H](CO)N3)c1	none (no result: Mot1-301 SUMO)
C[C@H](CO)N1C[C@H](C)[C@@H](CN(C)Cc2ccc(C(F)(F)F)cc2)Oc2ccc(NC(=O)CCCCCC(=O)Nc3ccccc3N)cc2CC1=O	C2C12 statin 106 (no result: Mot1-301 SUMO)
CC(=O)C[C@H](O)CC(=O)[C@H]1OC(=O)CCCCC/C=C/Cc2ccccc21	none
CCOC(=O)N1CCN(C(=O)c2cn(CC)c3ccc(S(=O)(=O)N4CCOCC4)cc3c2=O)CC1	none
O=C(c1cccnc1)N1CC[C@@H]2[C@H]1c1cc(C#Cc3cccnc3)ccc1N[C@@H]2CO	none (no result: Mot1-301 SUMO)
COc1ccc(NC(=O)O[C@H]2[C@H](OC(=O)Nc3ccc4c(c3)OCO4)[C@H](OC(=O)Nc3ccc4c(c3)OCO4)[C@@H](OC)O[C@@H]2CO)cc1	none (no result: Mot1-301 SUMO, C2C12 statin)
CCOC(=O)CN1CC23C=CC(O2)C(C(=O)NC2CCCC2)C3C1=O (centres undefined)	none
C[C@@H]1CN([C@H](C)CO)C(=O)c2cc(NS(=O)(=O)c3ccccc3)ccc2O[C@H]1CN(C)C(=O)NC1CCCCC1	Cneo AK release 95.9 (no result: Mot1-301 SUMO)
Cc1noc(C)c1COc1ccccc1C(=O)N(C)CC(=O)Nc1ccc(Cl)c(Cl)c1	none
Clc1ccc(C(c2nnnn2C2CCCC2)N2CCN(Cc3ccncc3)CC2)cc1 (centres undefined)	none
COCCOc1cc(NC(=O)c2cccc(OC)c2)c(Cl)cc1Cl	none (no result: C2C12 statin, Cneo AK release)
O=C(C[C@@H]1CC[C@@H]2[C@H](COC[C@H](O)CN2S(=O)(=O)c2cccc(Cl)c2)O1)NC1Cc2ccccc2C1	none (no result: Mot1-301 SUMO)
C[C@@H]1CN([C@H](C)CO)C(=O)c2cc(NC(=O)Nc3ccccc3)ccc2O[C@@H]1CN(C)Cc1ccc(-c2ccccc2)cc1	none (no result: Mot1-301 SUMO)
Cc1ccc(NC(=O)N2CCN(c3ccccn3)CC2)cc1	C2C12 statin 92
CO[C@@H]1CN(C)C(=O)c2ccc(NC(=O)C3CCC3)cc2OC[C@@H](C)N(C(=O)NC(C)C)C[C@H]1C	none (no result: Mot1-301 SUMO)
Cc1noc(C)c1S(=O)(=O)N(C)C[C@@H]1Oc2c(cccc2N(C)C)C(=O)N([C@H](C)CO)C[C@H]1C	none (no result: Mot1-301 SUMO)
C[C@@H]1CN([C@H](C)CO)C(=O)Cc2cc(NC(=O)C3CC3)ccc2O[C@H]1CN(C)C(=O)Nc1ccc(F)cc1	none (no result: Mot1-301 SUMO)
O=C(CNc1cccc(F)c1)N1CCc2ccccc2C1	C2C12 statin 118
COc1ccc(/C=C(/NC(=O)c2ccc(OC)cc2)C(=O)NCCc2c[nH]c3ccccc23)cc1	none (no result: C2C12 statin, Cneo AK release)
O=C(CCc1nnc(CCCCc2ccccc2)o1)N1CCC(N2CCCC2)CC1	none
COCC(=O)N1[C@@H]2CN(C(=O)c3ccncc3)c3ccccc3[C@@H]2[C@@H]1CO	none (no result: Mot1-301 SUMO)
CCS(=O)(=O)NCC[C@H]1CC[C@H](NS(=O)(=O)c2cccc(F)c2)[C@H](CO)O1	Cneo AK release 110 (no result: Mot1-301 SUMO)
CCNC(=O)[C@@H]1[C@@H](CO)[C@@H]2Cn3c(ccc(-c4cccnc4)c3=O)[C@@H]2N1Cc1ccc2c(c1)OCO2	none (no result: Mot1-301 SUMO)
Cc1ccccc1CSCCNC(=O)CCSc1ccccc1	Mot1-301 SUMO 322
CN[C@H](CC(=O)O)C(=O)O	Mot1-301 SUMO 307
CNC[C@@H]1OCCCC[C@H](C)Oc2ccc(NC(=O)Cc3ccccc3)cc2C(=O)N([C@@H](C)CO)C[C@@H]1C	none (no result: Mot1-301 SUMO)
C=CCn1c(=O)/c(=C\c2ccsc2)s/c1=C(/C#N)C(=O)NCCN1CCOCC1	C2C12 statin 112
C[C@H](CO)N1C[C@H](C)[C@@H](CN(C)CC2CCCCC2)Oc2ccc(NS(=O)(=O)c3ccc(Cl)cc3)cc2CC1=O	C2C12 statin 122.7 (no result: Mot1-301 SUMO)
Cc1nnc2n(-c3ccccc3)c(=O)c3c4c(sc3n12)COC(C)(C)C4	C2C12 statin 105.0
